# Measurements from different studies.
# Protocols differ between the studies behind these lines.
# EIF2AK2: Interferon-induced, double-stranded RNA-activated protein kinase (EIF2AK2, Homo sapiens, UniProt P19525)
# MC4R: Melanocortin receptor 4 (MC4R, Homo sapiens, UniProt P32245)
# BCHE: Cholinesterase (BCHE, Homo sapiens, UniProt P06276)
Compound,target,read-out,mode,method,tested at,inhibition [%]
COc1cc(Nc2ncc(F)c(Nc3ccc4c(n3)NC(=O)C(C)(C)O4)n2)cc(OC)c1OC,EIF2AK2,binding,,competition with immobilised ligand,10 µM,86
COc1ccc(S(=O)(=O)N2CCCCC2)cc1C,MC4R,ligand displacement,,radioligand,10 µM,< 30
CCN(CC)CCCC[C@H](NC(=O)[C@H](CC(C)C)NC(=O)[C@H](C)NC(=O)[C@H](Cc1ccccc1)NC(=O)c1ccc(C(C)(C)C)cc1)C(=O)N[C@@H](CO)C(=O)OC,MC4R,ligand displacement,,radioligand,10 µM,16
O=C(Nc1cccnn1)N1CCN([C@@H]2CCOc3cc(C(F)(F)F)ccc32)CC1,"Somatostatin receptor type 1 (SSTR1, Homo sapiens, UniProt P30872)",cell-free assay,,,20 µM,10
C=CCn1c2cc(OC(=O)CCCCCCN3CCN(Cc4ccccc4)CC3)ccc2c2ccnc(C)c21,BCHE,enzyme activity,inhibitor,Ellman,1 µM,36.8
Cn1cc(-c2cc(F)cc(N3CCn4c(cc5c4CCCC5)C3=O)c2CO)cc(Nc2ccc(N3CCN(C4COC4)CC3)cn2)c1=O,"Tyrosine-protein kinase Fgr (FGR, Homo sapiens, UniProt P09769)",enzyme activity,inhibitor,,0.1 µM,40
COc1cc2c(cc1OC)C(=O)C(CC1CCN(Cc3ccccc3)CC1)C2 (centres unmarked),BCHE,enzyme activity,inhibitor,Ellman,1 µM,22.5
COCc1c(-c2cc3cc(C)cc(OC)c3s2)c2c(N)ncnn2c1CN1CCNC(=O)C1,EIF2AK2,cell-free assay,,competition with immobilised ligand,1 µM,97.3
COc1ccc2c(c1)[nH]c1c(C)nccc12,"DNA dC->dU-editing enzyme APOBEC-3B (Homo sapiens, UniProt Q9UH17)",enzyme activity,inhibitor,fluorescence,100 µM,53.6
C=CCn1c2cc(OC(=O)CCCCN3CCN(Cc4ccccc4C)CC3)ccc2c2ccnc(C)c21,BCHE,enzyme activity,inhibitor,Ellman,1 µM,39.8
C#Cc1n[nH]c2c(-c3cn(C(C)c4ccccn4)c(=O)[nH]c3=O)cc(F)cc12 (centres unmarked),"Fibroblast growth factor receptor 4 (FGFR4, Homo sapiens, UniProt P22455)",enzyme activity,inhibitor,,1 µM,0.5
C=CCn1c2cc(OC(=O)CCCCN3CCN(Cc4cccc(F)c4)CC3)ccc2c2ccnc(C)c21,BCHE,enzyme activity,inhibitor,Ellman,1 µM,17.3
CC(C)C[C@H](NC(=O)[C@H](Cc1ccccc1)NC(=O)c1cnccn1)B(O)O,"Plasma kallikrein (KLKB1, Homo sapiens, UniProt P03952)",enzyme activity,inhibitor,,33 µM,94.2
CN(CCN1CCC(OC(=O)Nc2ccccc2-c2ccccc2)CC1)C(=O)c1ccc(CN2CCC(C(N)=O)CC2)cc1,MC4R,ligand displacement,,radioligand,1 µM,1
